In PubChem BioAssay AID2247 (Johns Hopkins Ion Channel Center, 2010):
In all, about 300,000 compounds went through this assay and about 1,200 (0.4%) were called active.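 Rule for the calls: active = B-score over 3 SD under the library average, no early fluorescence shift, positive overall ratio signal; inactive = the rest.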 For the sample, actives were picked, then their nearest neighbours and some compounds at random.

Each compound was assayed against Short transient receptor potential channel 4 (Mus musculus) (UniProt Q9QUQ5) (assay: blockers of DAMGO-evoked TRPC4 calcium flux – Fluo4 calcium, HEK293 TRPC4beta/mu-opioid cells, primary screen (AID 2247)). Settings: at 10 µM; stronger effect = lower value.
Sequence of Short transient receptor potential channel 4 (Mus musculus) (Q9QUQ5 whole entry, looked up): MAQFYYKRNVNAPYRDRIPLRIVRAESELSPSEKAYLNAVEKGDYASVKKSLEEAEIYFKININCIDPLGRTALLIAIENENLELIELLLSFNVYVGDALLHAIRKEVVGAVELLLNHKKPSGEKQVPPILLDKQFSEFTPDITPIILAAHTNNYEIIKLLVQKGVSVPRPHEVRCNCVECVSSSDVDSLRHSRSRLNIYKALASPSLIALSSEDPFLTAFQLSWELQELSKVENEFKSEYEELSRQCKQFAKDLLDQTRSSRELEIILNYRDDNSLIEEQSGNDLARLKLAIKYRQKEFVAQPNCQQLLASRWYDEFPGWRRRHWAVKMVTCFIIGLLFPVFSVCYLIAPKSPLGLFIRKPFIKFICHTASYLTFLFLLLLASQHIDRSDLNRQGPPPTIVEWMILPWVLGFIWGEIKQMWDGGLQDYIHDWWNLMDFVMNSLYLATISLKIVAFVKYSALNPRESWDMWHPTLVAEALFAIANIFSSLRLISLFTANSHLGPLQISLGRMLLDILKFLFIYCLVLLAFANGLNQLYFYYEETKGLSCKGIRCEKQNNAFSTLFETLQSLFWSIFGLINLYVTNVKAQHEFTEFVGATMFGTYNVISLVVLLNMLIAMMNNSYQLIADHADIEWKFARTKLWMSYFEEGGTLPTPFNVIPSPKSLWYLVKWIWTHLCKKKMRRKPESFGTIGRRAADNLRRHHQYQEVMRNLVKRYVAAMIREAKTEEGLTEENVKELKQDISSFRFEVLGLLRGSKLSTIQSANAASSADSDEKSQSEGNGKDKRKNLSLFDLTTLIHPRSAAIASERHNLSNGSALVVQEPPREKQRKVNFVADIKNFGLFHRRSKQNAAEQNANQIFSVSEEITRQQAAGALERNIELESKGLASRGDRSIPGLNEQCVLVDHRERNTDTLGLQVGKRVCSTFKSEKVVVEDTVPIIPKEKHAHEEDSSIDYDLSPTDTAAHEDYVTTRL
Procedure, shortened: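 Material: HEK293 cells with stable TRPC4beta plus mu-opioid receptor expression; probe or stimulus: DAMGO in two steps, submaximal then maximal; technique: Fluo4 calcium fluorescence by kinetic imaging, 5 s 1 Hz baseline; measure: integrated fluorescence ratio relative to baseline, converted to per-well B score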
With `COc1ccccc1C(=O)N(Cc1ccc(C)o1)C1CCS(=O)(=O)C1` (configuration not stated) the B-score was “inactive”.
`COc1ccc(-c2n[nH]c(C)c2-c2ccccc2OC)c(O)c1` was tested, and the B-score was -6 (active).
In the case of `COc1cc(CNC2CCCCC2)c(Br)cc1OC1CCCC1`, the B-score is reported as “inactive”.
For `O=[N+]([O-])c1ccccc1S(=O)(=O)Nc1cccc2cccnc12`, the B-score was “inactive”.
`Cc1ccc(C(=O)Nc2nnc(C3=COCCO3)o2)cc1C` was tested, and the B-score was -6 (active).
With `COc1ccc(CCN(C)C(=O)C2CCCN(Cc3ccc(OC)c(OC)c3)C2)cc1OC` (configuration not stated) the B-score was “inactive”.
In the case of `COc1ccc(CN2CCCC(CNC(=O)c3ccc(F)cc3)C2)cc1OC` (configuration not stated), the B-score is reported as -6 (active).
`O=S(=O)(/C=C/c1ccccc1)N1CCNCC1` was tested, and the B-score was “inactive”.
With `COCCn1c(SC(C)C(=O)NC2CC2)nnc1-c1cccc(C)c1` (configuration not stated) the B-score was “inactive”.
With `O=C(O)c1ccccc1C(=O)Nc1ccccc1[N+](=O)[O-]` the B-score was “inactive”.
With `Oc1ccc(-c2nnc(Nc3ccccc3)c3ccccc23)cc1` the B-score was “inactive”.
In the case of `CCOc1ccc(CCNC(=O)CN2C(=O)NC3(CCc4ccccc43)C2=O)cc1OCC` (configuration not stated), the B-score is reported as “inactive”.
With `CC(=O)Nc1ccc(NC(=O)C2CCCN2S(=O)(=O)c2cccc(C(F)(F)F)c2)cc1` (configuration not stated) the B-score was “inactive”.
For `Cc1ccc2nc(C)cc(N/N=C/c3ccc(F)cc3)c2c1`, the B-score was “inactive”.
With `CCOC(=O)/C(C#N)=C/c1cn(CCC(=O)O)nc1-c1ccc(Br)cc1` the B-score was “inactive”.
With `Cc1ccc(Cn2nnc3c(=O)[nH]c(C4CCN(S(=O)(=O)/C=C/c5ccccc5)CC4)nc32)cc1` the B-score was “inactive”.
`Cc1ccc(CSc2nc(-c3ccccc3)c(C#N)c(=O)[nH]2)cc1` was tested, and the B-score was -6 (active).
`Cc1sc(NC(=O)C2C3CCC(O3)C2C(=O)O)c(C(=O)OC(C)C)c1-c1ccc(Cl)cc1` (configuration not stated) was tested, and the B-score was “inactive”.
`COc1cc(CN2CCCC(C(=O)c3ccc(SC)cc3)C2)cc(Cl)c1O` (configuration not stated) was tested, and the B-score was “inactive”.
In the case of `CN1CCNC(=O)C1CC(=O)N1CC=C(c2ccc(F)cc2)CC1` (configuration not stated), the B-score is reported as “inactive”.
For `Cc1ccc(CN2CCC(n3nccc3NC(=O)CCCc3ccccc3)CC2)o1`, the B-score was “inactive”.
For `COc1cc(NS(=O)(=O)c2ccc3ccccc3c2)c2ncccc2c1`, the B-score was -6 (active).
For `Cc1ccccc1OCC(=O)NNC(=O)c1ccc(-n2cncn2)c([N+](=O)[O-])c1`, the B-score was “inactive”.
`COc1ccc(CNC(=O)[C@@H]2CC=C[C@@H]3CCN(C4CC4)C(=O)[C@@H]32)cc1` was tested, and the B-score was “inactive”.
`Cc1[nH]n(C)c(=O)c1C(=O)c1c(-c2c(Cl)cccc2Cl)noc1C` was tested, and the B-score was -6 (active).
For `O=C(Nc1ccc(N2CCCCC2)cc1)c1cc(S(=O)(=O)N2CCOCC2)ccc1F`, the B-score was “inactive”.
`CN(C)CCN(C(=O)CN1C(=O)c2ccccc2C1=O)c1nc2cc3c(cc2s1)OCCO3` was tested, and the B-score was “inactive”.
In the case of `C=C(C)COc1ccc(-c2n[nH]c(C)c2-c2ccccc2)c(O)c1`, the B-score is reported as “inactive”.
`CCCC(=O)C1CCN(Cc2ccccc2)CC1` was tested, and the B-score was “inactive”.
`O=C(/C=C/NNC(=O)c1cccc(Br)c1)c1ccccc1` was tested, and the B-score was “inactive”.
For `O=C(c1cc(C(=O)N2CCN(c3ccc(F)cc3)CC2)cc([N+](=O)[O-])c1)N1CCN(c2ccc(F)cc2)CC1`, the B-score was “inactive”.
In the case of `CC(C)(C)c1cc2cccnc2n1Cc1ccccc1`, the B-score is reported as -7 (active).
In the case of `C=C(C)COc1ccc(-c2n[nH]c(C)c2-c2ccccc2OC)c(O)c1`, the B-score is reported as “inactive”.
With `O=C(Cn1ncc2c3ccccc3n(Cc3ccccc3)c2c1=O)NCc1ccccn1` the B-score was “inactive”.
In the case of `CC(C)n1c(-c2cccs2)nc2ccccc21`, the B-score is reported as “inactive”.
With `Fc1ccccc1COc1cccc2cccnc12` the B-score was “inactive”.
With `Cc1onc(-c2c(Cl)cccc2Cl)c1C(=O)c1c[nH]c(C(=O)NC2CC2)c1` the B-score was “inactive”.
With `Cc1c(CCOC(=O)CC23CC4CC(CC(C)(C4)C2)C3)sc[n+]1Cc1ccc([N+](=O)[O-])cc1` the B-score was “inactive”.
`N/C(=N\OC(=O)Nc1ccccc1)c1ccno1` was tested, and the B-score was “inactive”.
For `CC1(C)OC(=O)C(=CSc2ccc(C(C)(C)C)cc2)C(=O)O1`, the B-score was “inactive”.
`COc1ccc(CN2CCCC(C(=O)c3ccc(Cl)cc3)C2)cc1Cn1cncn1` (configuration not stated) was tested, and the B-score was -7 (active).
With `COc1ccccc1NC(=S)NC(=O)C(C)C` the B-score was “inactive”.
`CN(C)c1cc(N)c2ccccc2n1` (tested in a mixture with another compound) was tested, and the B-score was -5 (active).
In the case of `COc1ccc(-c2cc(C(=O)N(C)Cc3ccccc3)c3ccccc3n2)cc1`, the B-score is reported as “inactive”.
With `O=C(CN1CCOc2ccccc21)N1CCC(Cc2ccccc2)CC1` the B-score was “inactive”.
For `CN(C)c1ccc(NC(=O)CN2C3CCCC2CC(NC(=O)c2ccccc2)C3)cc1` (configuration not stated), the B-score was -9 (active).
With `COc1ccc(/C(C)=N/N2CCOCC2)c(O)c1` the B-score was “inactive”.
For `OCC1(CCc2ccccc2)CCN(Cc2ccc3nsnc3c2)CC1`, the B-score was -7 (active).
`CCOc1ccc(C(=O)Nc2ccc(CN3CCOCC3)cc2)cc1Cl` was tested, and the B-score was “inactive”.
With `COc1ccc(CCN2C(=O)C(C)=C(C)C2=O)cc1OC` the B-score was “inactive”.
`COc1cccc(CNc2ncc(-c3ccccc3)n2C)c1` was tested, and the B-score was “inactive”.
For `CCn1cc(CN2CCC(n3nccc3NC(=O)CCCc3ccccc3)CC2)c(C)n1`, the B-score was “inactive”.
With `Nc1ccc(OCC(O)C[n+]2ccc(CCS(=O)(=O)[O-])cc2)cc1` (configuration not stated) the B-score was “inactive”.
`CC1CCCCC1NC(=O)/C(C#N)=C/C=C/c1ccccc1[N+](=O)[O-]` (configuration not stated) was tested, and the B-score was “inactive”.
`CCCn1nc(NS(=O)(=O)c2ccc(F)cc2)c2cc3ccccc3nc21` was tested, and the B-score was “inactive”.
In the case of `CCc1ccc(C(=O)COC(=O)c2ccco2)cc1`, the B-score is reported as “inactive”.
With `COc1ccc(N2C(=O)C3C(C2=O)C(C(=O)c2ccccc2)N2CCCC32)cc1` (configuration not stated) the B-score was “inactive”.
For `CC(=O)Nc1ccc(NC(=O)COc2ccccc2C(=O)Nc2cccc(Cl)c2Cl)cc1`, the B-score was “inactive”.
`CCN(CC)S(=O)(=O)c1ccc(Cl)c(C(=O)NCCN2CCOCC2)c1` was tested, and the B-score was “inactive”.
In the case of `c1ccc(Nc2n[nH]nc2-c2ccccc2)cc1`, the B-score is reported as -6 (active).
With `Cc1cccc(C2C3=C(CCCC3=O)N=C3c4ccccc4C(=O)C32)c1` (configuration not stated) the B-score was “inactive”.
`COc1ccc(-n2cc(CN(C)Cc3n[nH]c(=O)[nH]3)c(-c3cccc(F)c3)n2)cc1` was tested, and the B-score was “inactive”.
`COc1ccccc1CC(=O)Nc1ccc(F)cc1F` was tested, and the B-score was “inactive”.
For `Cc1ccc(S(=O)(=O)N(CC(O)CN2CCCCC2)c2cccc([N+](=O)[O-])c2)cc1` (configuration not stated), the B-score was “inactive”.
`CC(C)c1ccc(S(=O)(=O)N2CCN(C(=O)CN3C(=O)NC(C)(c4ccccc4)C3=O)CC2)cc1` (configuration not stated) was tested, and the B-score was “inactive”.
`COc1ccc(NC(=O)CN(C)C(=O)c2cc(-c3ccc(C)o3)nc3ccccc23)cc1` was tested, and the B-score was “inactive”.
With `CCN(CC)C(=O)Cn1cc(S(=O)(=O)CC(=O)NCc2ccc3c(c2)OCO3)c2ccccc21` the B-score was “inactive”.
`COc1cccc(N(CC(=O)NCc2ccccc2)C(=O)CCC(=O)Nc2nccs2)c1` was tested, and the B-score was “inactive”.
For `CCCCc1nc(SCC(=O)Nc2nnc(C(C)C)s2)n[nH]1`, the B-score was “inactive”.
In the case of `N#Cc1c(-c2ccccc2)nc(SCc2ccc([N+](=O)[O-])cc2)[nH]c1=O`, the B-score is reported as “inactive”.
In the case of `CC(C)(O)C#Cc1ccc(CN2CCC(CO)(CCc3ccccc3)CC2)cc1`, the B-score is reported as “inactive”.
In the case of `Nc1ccc(Cl)c(S(=O)(=O)Nc2ccccc2Cl)c1`, the B-score is reported as “inactive”.
`COc1ccnc2c1c(=O)n(Cc1cccc(F)c1)c(=O)n2C` was tested, and the B-score was “inactive”.
With `O=C(O)c1ccccc1C(=O)NC1=NN(c2ccccc2)CC1` the B-score was “inactive”.
With `CN1OC(COC(=O)c2ccc(Cl)cc2)CC1c1ccccc1` (configuration not stated) the B-score was “inactive”.
For `CCCCC(c1nnnn1CS(=O)(=O)c1ccc(C)cc1)N1CCC(C(N)=O)CC1` (configuration not stated), the B-score was “inactive”.
With `Cc1ccc(O)c(CNc2nc3ccccc3[nH]2)c1` the B-score was -7 (active).
In the case of `CC(C)Cc1nc(Cl)c(C#N)c2c1CCC2`, the B-score is reported as “inactive”.
With `COc1ccccc1CN1CCN(C(c2ccccc2)c2ccccc2)CC1` the B-score was “inactive”.
In the case of `Cc1cc(CNC(=O)c2cccc([N+](=O)[O-])c2)c2ccccc2n1`, the B-score is reported as “inactive”.
In the case of `CC1CCN(CCCn2c(SCC(=O)NC3CCCC3)nc3ccccc3c2=O)CC1`, the B-score is reported as “inactive”.
For `CCCc1cc(=O)[nH]c(SCC(=O)Nc2sc3c(c2C#N)CCCC3)n1`, the B-score was -6 (active).
`COc1ccc(N(CC(=O)Nc2cc(OC)cc(OC)c2)S(=O)(=O)c2c(C)n[nH]c2C)cc1` was tested, and the B-score was “inactive”.
In the case of `COc1cc2ccccc2cc1C(=O)N1CCOCC1`, the B-score is reported as “inactive”.
In the case of `COc1ccc(NC(=O)NC2CC3CCCC(C2)N3Cc2ccccc2)cc1` (configuration not stated), the B-score is reported as “inactive”.
`NC(=O)c1cc2ccccc2o/c1=N/NC(=O)c1cccc(F)c1` was tested, and the B-score was “inactive”.
`CN(C)CCN(C(=O)C1CCCCC1)c1nc2cc3c(cc2s1)OCO3` was tested, and the B-score was -6 (active).
For `COc1ccc(C(=O)N/N=c2\oc3ccccc3cc2C(N)=O)cc1`, the B-score was “inactive”.
With `CC(C)(C)c1cc2cccnc2n1Cc1cccc(F)c1` the B-score was -6 (active).
In the case of `COc1ccc(CCN2C(=O)C3CC=C(C)CC3C2=O)cc1OC` (configuration not stated), the B-score is reported as “inactive”.
With `N#Cc1c(NC(=O)CCCl)sc2c1CCCCC2` the B-score was “inactive”.
In the case of `CSCCNCc1cn(-c2ccc(F)cc2F)nc1-c1ccccc1C`, the B-score is reported as -7 (active).
`CCCCN(Cc1ccccc1)C(=O)C1CCN(Cc2sccc2C)CC1` was tested, and the B-score was -6 (active).
For `O=C(Nc1cccc(S(=O)(=O)NC2=NCCC2)c1)C1CCCCC1`, the B-score was “inactive”.
`CC(=O)Oc1ccc(NC(=O)CCC2CCCCC2)c(C(=O)O)c1` was tested, and the B-score was -6 (active).
For `Clc1ccc(COn2c(-c3ccc(Cl)cc3Cl)nc3ncccc32)cc1`, the B-score was -9 (active).
With `Cc1nn(-c2ccccc2)c(=O)c2noc(C)c12` the B-score was “inactive”.
`COc1ccc(OC)c(C(C)NC(=S)Nc2ccc(S(=O)(=O)Nc3ncccn3)cc2)c1` (configuration not stated) was tested, and the B-score was “inactive”.
For `Cc1ccc(-n2c(C)cc(C(=O)CSc3nnc4ccccn34)c2C)cc1`, the B-score was “inactive”.
With `O=C(O)c1n[nH]nc1-c1ccccc1` the B-score was “inactive”.
In the case of `CC(C)(C)NCc1cc(Br)ccc1OC1CCCC1`, the B-score is reported as “inactive”.
`COc1ccc(C(=O)C2CCCN(Cc3ccc4nonc4c3)C2)c(C)c1` (configuration not stated) was tested, and the B-score was “inactive”.
With `O=[N+]([O-])c1cccc(Nc2c3ccccc3nc3ccccc23)c1` the B-score was -7 (active).
With `Cc1cccc(-c2ncc(CN3CCC(CO)(CCCc4ccccc4)CC3)cn2)c1` the B-score was “inactive”.
In the case of `COc1ccc(-n2cc(CNC3CCOCC3)c(-c3cccc(F)c3)n2)cc1`, the B-score is reported as “inactive”.
For `Cn1c(C(=O)N2CCCC(C(=O)NCc3ccccc3)C2)cc2sccc21` (configuration not stated), the B-score was “inactive”.
With `CC(C)Cc1nc(N2CCOCC2)c(C#N)c2c1CCC2` the B-score was -6 (active).
